Experiments:
[1] = species on record: Rattus norvegicus; experiment: Tissue distribution in rat spleen after 30 minutes (n=3); format: ADME, organism-based; conditions: in vivo, 0.5 h
Outline: (§1)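 Male Wistar rats (200-350 g) under ether anesthesia; radiotracer (3-5 μCi in 0.1 mL 50% aqueous ethanol) given iv. At 5, 30, 60 and 180 min, blood was drawn by cardiac puncture and animals were killed by cardiectomy. Organs were weighed and γ-counted against a 1:100 dilution of the injected dose. Results are given as % injected dose/g tissue; ratios are taken between tissue levels.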

[2] = species on record: Rattus norvegicus; experiment: Tissue distribution in rat liver after 60 minutes (n=3); format: ADME, organism-based; conditions: in vivo, 1 h; outline: as §1
[3] = species on record: Rattus norvegicus; experiment: Tissue distribution in rat gonads after 30 minutes (n=3); format: ADME, organism-based, Gonad; conditions: in vivo, 0.5 h; outline: as §1
[4] = species on record: Rattus norvegicus; experiment: Tissue distribution in rat gonads after 5 minutes (n=3); format: ADME, organism-based, Gonad; conditions: in vivo; outline: as §1
[5] = species on record: Rattus norvegicus; experiment: Regional kinetics in the rat cerebellum at 30 minutes; format: ADME, organism-based; conditions: in vivo, 0.5 h
Outline: (§2)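 Male Wistar rats (n = 4 per time point) under ether received (+)-radiotracer iv (2 μCi in 100 μL 50% aqueous EtOH). They were killed at 30, 120 or 180 min. Brains were partially frozen and dissected into striatum, cerebellum, cortex and remainder. Regions were γ-counted against injected-dose dilutions and expressed as % injected dose/g tissue.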

[6] = Ratio of tissue distribution between rat heart and blood after 5 min; format: ADME, organism-based; conditions: heart and blood; outline: as §1
[7] = species on record: Rattus norvegicus; experiment: Ratio of tissue distribution between rat brain and blood after 180 min; format: ADME, organism-based; conditions: 3 h
Outline: (§3)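 Male Wistar rats (200-350 g) under ether anesthesia, iv radiotracer (3-5 μCi in 0.1 mL 50% aqueous ethanol). At 5, 30, 60, 180 min blood taken by cardiac puncture, animal killed by cardiectomy; organs weighed, γ-counted against 1:100 injected-dose dilution; % injected dose/g tissue; brain/blood ratio.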

[8] = species on record: Rattus norvegicus; experiment: Ratio of tissue distribution between rat heart and blood after 30 min; format: ADME, organism-based; conditions: other tissue, 0.5 h; outline: as §1
[9] = species on record: Rattus norvegicus; experiment: Effect of vesamicol on the accumulation in rat spleen [0.97 (0.89-1.04)]; format: ADME, organism-based; conditions: in vivo
Outline: (§4)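 Male Wistar rats (n = 4/group) given iv vehicle (100 μL 50% aqueous EtOH) or dl-vesamicol (1.01 μmol/kg); 15 min later iv radiotracer (2.0 μCi in 100 μL 50% aqueous EtOH); killed 30 min post-tracer. Blood by cardiac puncture, organs weighed and γ-counted vs 1:100 injected-dose dilution; % dose/g tissue (range); tissue/blood ratios.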

[10] = species on record: Rattus norvegicus; experiment: Tissue distribution in rat spleen after 5 minutes (n=3); format: ADME, organism-based; conditions: in vivo
Outline: (§5)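 Male Wistar rats (200-350 g) under ether, iv [125I]tracer (3-5 μCi in 0.1 mL 50% aqueous EtOH). At 5, 30, 60 or 180 min, blood taken by cardiac puncture and the rat killed by cardiectomy. Organs weighed and γ-counted against 1:100 dilutions of the injected dose; results in % injected dose/g, with range.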

[11] = species on record: Rattus norvegicus; experiment: Tissue distribution in rat brain after 30 minutes (n=3); format: ADME, organism-based; conditions: in vivo, 0.5 h; outline: as §1
[12] = species on record: Rattus norvegicus; experiment: Ratio of regional kinetics between rat brain caudate and cortex at 180 minutes; format: ADME, organism-based; conditions: in vivo, 3 h
Outline: (§6)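 Male Wistar rats (n = 4/group) under ether anesthesia, iv (+)-[125I]MIBT (2 μCi in 100 μL 50% aqueous EtOH); killed at 30, 120, 180 min. Brains partially frozen, dissected into striatum, cerebellum, cortex and remainder; radioactivity counted, % dose/g vs injected-dose dilutions; caudate/cortex and caudate/cerebellum ratios.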

[13] = species on record: Rattus norvegicus; experiment: Tissue distribution in rat gonads after 180 minutes (n=3); format: ADME, organism-based, Gonad; conditions: in vivo, 3 h; outline: as §1
[14] = species on record: Rattus norvegicus; experiment: Ratio of tissue distribution between rat heart and blood after 60 min; format: ADME, organism-based; conditions: other tissue, 1 h; outline: as §1
[15] = species on record: Rattus norvegicus; experiment: Regional kinetics in the rat cerebellum at 180 minutes; format: ADME, organism-based; conditions: in vivo, 3 h; outline: as §2
[16] = species on record: Rattus norvegicus; experiment: Tissue distribution in rat muscle after 60 minutes (n=3); format: ADME, organism-based; conditions: in vivo, 1 h; outline: as §5
[17] = species on record: Rattus norvegicus; experiment: Ratio of regional kinetics between rat brain caudate and cerebellum at 120 minutes; format: ADME, organism-based; conditions: in vivo, 2 h; outline: as §6
[18] = species on record: Rattus norvegicus; experiment: Tissue distribution in rat lung after 180 minutes (n=3); format: ADME, organism-based; conditions: in vivo, 3 h; outline: as §5
[19] = Ratio of tissue distribution between rat heart and blood after 120 min; format: ADME, organism-based
[20] = species on record: Rattus norvegicus; experiment: Tissue distribution in rat lung after 5 minutes (n=3); format: ADME, organism-based; conditions: in vivo; outline: as §1
[21] = species on record: Rattus norvegicus; experiment: Regional kinetics in the rat brain caudate-putamen at 30 minutes; format: ADME, organism-based; conditions: in vivo, 0.5 h; outline: as §2
[22] = species on record: Rattus norvegicus; experiment: Regional kinetics in the rat brain caudate-putamen at 180 minutes; format: ADME, organism-based; conditions: in vivo, 3 h; outline: as §2
[23] = species on record: Rattus norvegicus; experiment: Tissue distribution in rat liver after 30 minutes (n=3); format: ADME, organism-based; conditions: in vivo, 0.5 h; outline: as §1
[24] = species on record: Rattus norvegicus; experiment: Effect of 4-aminobenzovesamicol on the regional distribution of compound in the rat cerebellum (n=4) [0.12 (0.10-0.13)]; format: ADME, organism-based; conditions: in vivo
[25] = species on record: Rattus norvegicus; experiment: Effect of haloperidol on the regional distribution of compound in the remainder of rat brain (n=4) [0.33 (0.28-0.40)]; format: ADME, organism-based; conditions: in vivo
[26] = species on record: Rattus norvegicus; experiment: Effect of vesamicol on the accumulation in rat lung [1.56 (1.28-1.90)]; format: ADME, organism-based; conditions: in vivo; outline: as §4
[27] = species on record: Rattus norvegicus; experiment: Tissue distribution in rat kidney after 5 minutes (n=3); format: ADME, organism-based; conditions: in vivo; outline: as §1
[28] = Ratio of tissue distribution between rat brain and blood after 5 min; format: ADME, organism-based; conditions: brain and blood; outline: as §3
[29] = species on record: Rattus norvegicus; experiment: Regional kinetics in the remainder of rat brain at 180 minutes; format: ADME, organism-based; conditions: in vivo, 3 h; outline: as §2
[30] = species on record: Rattus norvegicus; experiment: Tissue distribution in rat thyroid after 60 minutes (n=3); format: ADME, organism-based, Thyroid gland; conditions: in vivo, 1 h; outline: as §1
[31] = species on record: Rattus norvegicus; experiment: Effect of vesamicol on the accumulation in rat brain [0.51 (0.45-0.66)]; format: ADME, organism-based; conditions: in vivo; outline: as §4
[32] = species on record: Rattus norvegicus; experiment: Regional kinetics in the rat cerebellum at 120 minutes; format: ADME, organism-based; conditions: in vivo, 2 h
Outline: (§7)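 Male Wistar rats under ether anaesthesia, iv (+)-[125I]tracer (2 μCi in 100 μL 50% aqueous EtOH); killed at 30, 120 or 180 min. Brains partially frozen and dissected into striatum, cerebellum, cortex and remainder, then counted for radioactivity. Results are % injected dose/g, calculated against counted dilutions of the injected dose.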

[33] = species on record: Rattus norvegicus; experiment: Tissue distribution in rat lung after 60 minutes (n=3); format: ADME, organism-based; conditions: in vivo, 1 h; outline: as §1
[34] = species on record: Rattus norvegicus; experiment: Tissue distribution in rat blood after 60 minutes (n=3); format: ADME, organism-based; conditions: in vivo, 1 h; outline: as §5
[35] = species on record: Rattus norvegicus; experiment: Regional kinetics in the rat brain cortex at 30 minutes; format: ADME, organism-based; conditions: in vivo, 0.5 h; outline: as §7
[36] = species on record: Rattus norvegicus; experiment: Tissue distribution in rat brain after 180 minutes (n=3); format: ADME, organism-based; conditions: in vivo, 3 h; outline: as §5
[37] = species on record: Rattus norvegicus; experiment: Ratio of effect haloperidol on regional distribution between rat brain caudate and cortex; format: ADME, organism-based; conditions: in vivo
[38] = species on record: Rattus norvegicus; experiment: Effect of vesamicol on the accumulation in rat thyroid [1.77 (1.47-1.93)]; format: ADME, organism-based, Thyroid gland; conditions: in vivo
Outline: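 Male Wistar rats. Pretreatment at t = 0 was iv vehicle (50% aqueous EtOH) or iv dl-vesamicol (1.01 μmol/kg). At 15 min, iv [125I]tracer (2.0 μCi in 100 μL 50% aqueous EtOH) was given; rats were killed 30 min later. Tissues were weighed and γ-counted, and values expressed as % injected dose/g; n = 4 per group.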

[39] = species on record: Rattus norvegicus; experiment: Tissue distribution in rat spleen after 60 minutes (n=3); format: ADME, organism-based; conditions: in vivo, 1 h; outline: as §1
[40] = species on record: Rattus norvegicus; experiment: Tissue distribution in rat heart after 180 minutes (n=3); format: ADME, organism-based; conditions: in vivo, 3 h; outline: as §1
[41] = species on record: Rattus norvegicus; experiment: Effect of vesamicol on the accumulation in rat gonads [0.15 (0.14-0.15)]; format: ADME, organism-based; conditions: in vivo; outline: as §4
[42] = species on record: Rattus norvegicus; experiment: Regional kinetics in the remainder of rat brain at 30 minutes; format: ADME, organism-based; conditions: in vivo, 0.5 h; outline: as §2
[43] = species on record: Rattus norvegicus; experiment: Tissue distribution in rat brain after 5 minutes (n=3); format: ADME, organism-based; conditions: in vivo; outline: as §1
[44] = species on record: Rattus norvegicus; experiment: Tissue distribution in rat liver after 5 minutes (n=3); format: ADME, organism-based; conditions: in vivo; outline: as §5
[45] = species on record: Rattus norvegicus; experiment: Tissue distribution in rat kidney after 30 minutes (n=3); format: ADME, organism-based; conditions: in vivo, 0.5 h; outline: as §1
[46] = species on record: Rattus norvegicus; experiment: Tissue distribution in rat muscle after 180 minutes (n=3); format: ADME, organism-based; conditions: in vivo, 3 h; outline: as §1
[47] = species on record: Rattus norvegicus; experiment: Regional kinetics in the rat brain caudate-putamen at 120 minutes; format: ADME, organism-based; conditions: in vivo, 2 h; outline: as §2

## O[C@@H]1CCN(Cc2cccc([125I])c2)C[C@H]1N1CCC(c2ccccc2)CC1 (stereo in doubt; (+))
[1]
  Dose/g: 1.07%
[2]
  Dose/g: 1.91%
[3]
  Dose/g: 0.15%
[4]
  Dose/g: 0.13%
[5]
  Dose/g: 0.53%
[6]
  Kp at 5 min: 4.68
[7]
  Ratio: 2.35
[8]
  Ratio: 2.33
[9]
  Dose/g: 0.97%
[10]
  Dose/g: 0.76%
[11]
  Dose/g: 0.36%
[12]
  Ratio: 1.93
[13]
  Dose/g: 0.16%
[14]
  Ratio: 1.7
[15]
  Dose/g: 0.17%
[16]
  Dose/g: 0.11%
[17]
  Ratio: 2.43
[18]
  Dose/g: 0.39%
[19]
  Kp at 2 h: 1.6
[20]
  Dose/g: 3.67%
[21]
  Dose/g: 0.64%
[22]
  Dose/g: 0.49%
[23]
  Dose/g: 2.18%
[24]
  Dose/g: 0.11%
[25]
  Dose/g: 0.17%
[26]
  Dose/g: 1.59%
[27]
  Dose/g: 2.25%
[28]
  Kp at 5 min: 2.33
[29]
  Dose/g: 0.25%
[30]
  Dose/g: 4.59%
[31]
  Dose/g: 0.3%
[32]
  Dose/g: 0.28%
[33]
  Dose/g: 0.82%
[34]
  Dose/g: 0.09%
[35]
  Dose/g: 0.65%
[36]
  Dose/g: 0.15%
[37]
  Ratio: 4.82
[38]
  Dose/g: 2.02%
[39]
  Dose/g: 0.86%
[40]
  Dose/g: 0.1%
[41]
  Dose/g: 0.15%
[42]
  Dose/g: 0.59%
[43]
  Dose/g: 0.57%
[44]
  Dose/g: 1.6%
[45]
  Dose/g: 1.32%
[46]
  Dose/g: 0.08%
[47]
  Dose/g: 0.67%
